We go through 2 compounds from ChEMBL document CHEMBL4190389, “Synthesis and activity of di- or trisubstituted N-(phenoxyalkyl)- or N-{2-[2-(phenoxy)ethoxy]ethyl}piperazine derivatives on the central nervous system” (Bioorg Med Chem Lett, 2018).

The subject of data set [1] is Mus musculus. As to the kind of experiment: Antidepressant-like activity in Albino Swiss CD-1 mouse assessed as immobility time at 20 mg/kg, ip administered 30 mins prior to test measured for last 4 mins of 6 mins observation by forced swim test (reference value: 153.9 to 201.9 secs). The class given is functional.
In data set [2] the target is T1, D(2) dopamine receptor (Homo sapiens, UniProt P14416). Kind of data set: Displacement of [3H]methylspiperonee from recombinant human D2 receptor expressed in HEK293 cell membranes at 10^-5 M after 60 mins by liquid scintillation counting method. (Loss of bound radioactivity is the signal in a displacement assay; it reports binding, not function.)
T1 sequence (P14416 whole entry): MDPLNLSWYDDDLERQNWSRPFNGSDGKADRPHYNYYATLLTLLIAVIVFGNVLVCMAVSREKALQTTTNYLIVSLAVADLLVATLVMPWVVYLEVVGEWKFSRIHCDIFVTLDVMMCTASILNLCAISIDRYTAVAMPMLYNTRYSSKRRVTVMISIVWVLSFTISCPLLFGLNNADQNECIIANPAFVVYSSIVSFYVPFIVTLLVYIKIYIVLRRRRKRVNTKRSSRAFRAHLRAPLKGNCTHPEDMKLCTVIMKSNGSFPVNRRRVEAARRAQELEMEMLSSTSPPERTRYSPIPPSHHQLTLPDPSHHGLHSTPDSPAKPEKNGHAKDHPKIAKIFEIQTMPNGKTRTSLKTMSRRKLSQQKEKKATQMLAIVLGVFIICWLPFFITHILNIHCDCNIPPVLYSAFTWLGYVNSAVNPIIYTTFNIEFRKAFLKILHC
Data set [3] relates to Mus musculus. As to the kind of experiment: Toxicity in Albino Swiss CD-1 mouse assessed as death at 15 to 30 mg/kg, ip. The class given is organism-based. As to conditions: in vivo. Summed up: (§1)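 Deaths counted in mice during maximal electroshock (MES) seizure testing after i.p. dosing, 6 mice per dose (3 or 1 at some top doses); recorded as number dead/number tested alongside protection and rotarod motor impairment (10 rpm); untreated control group included.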

The test system of data set [4] is Mus musculus. As to the kind of experiment: Toxicity in Albino Swiss CD-1 mouse assessed as effect on locomotory activity at 5 to 10 mg/kg, ip administered for 30 mins prior to test measured for 1 min. The format is organism-based. As to conditions: in vivo. In short, it runs like this:
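Mice dosed i.p. 30 min before test; vehicle groups received 0.9% NaCl. Spontaneous locomotion scored as number of crossings during a 1-min session. Each dose compared with its own vehicle group by Student t-test; mean ± SEM, n = 8–10 mice per group.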

Data set [5] in a line: Protection index, ratio of TD50 for motor impairment in ip dosed Swiss albino CD-1 mouse to ED50 for protection against 50 Hz current-induced seizures in ip dosed Swiss albino CD-1 mouse. The class given is toxicity, organism-based, Swiss CD-1. As to conditions: in vivo, read-out: Ratio TD50/ED50.
Data set [6] has as its target T2, Alpha-1A adrenergic receptor (Homo sapiens, UniProt P35348).
T2 sequence (P35348 whole entry): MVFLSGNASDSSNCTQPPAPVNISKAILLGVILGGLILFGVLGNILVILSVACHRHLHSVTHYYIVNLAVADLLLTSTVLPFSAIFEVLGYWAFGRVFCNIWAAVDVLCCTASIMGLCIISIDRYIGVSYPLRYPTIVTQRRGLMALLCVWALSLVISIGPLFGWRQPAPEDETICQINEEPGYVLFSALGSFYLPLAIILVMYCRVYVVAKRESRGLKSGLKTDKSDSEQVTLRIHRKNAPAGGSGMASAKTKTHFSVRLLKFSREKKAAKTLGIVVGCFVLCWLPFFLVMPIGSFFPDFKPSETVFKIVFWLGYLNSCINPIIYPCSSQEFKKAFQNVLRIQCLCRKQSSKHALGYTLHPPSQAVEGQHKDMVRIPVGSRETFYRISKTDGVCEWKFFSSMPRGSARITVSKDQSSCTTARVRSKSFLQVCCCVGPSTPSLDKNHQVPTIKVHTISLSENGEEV
Kind of data set: Displacement of [3H]prazosin from recombinant human alpha1 adrenoceptor expressed in CHO cell membranes after 30 mins by liquid scintillation counting method.

The target in data set [7] is 5-hydroxytryptamine receptor 6 (Homo sapiens, UniProt P50406). As to the kind of experiment: Displacement of [3H]LSD from recombinant human 5-HT6 receptor expressed in CHO cells cell membranes after 60 mins by liquid scintillation counting method.
Sequence of 5-hydroxytryptamine receptor 6 (P50406 whole entry): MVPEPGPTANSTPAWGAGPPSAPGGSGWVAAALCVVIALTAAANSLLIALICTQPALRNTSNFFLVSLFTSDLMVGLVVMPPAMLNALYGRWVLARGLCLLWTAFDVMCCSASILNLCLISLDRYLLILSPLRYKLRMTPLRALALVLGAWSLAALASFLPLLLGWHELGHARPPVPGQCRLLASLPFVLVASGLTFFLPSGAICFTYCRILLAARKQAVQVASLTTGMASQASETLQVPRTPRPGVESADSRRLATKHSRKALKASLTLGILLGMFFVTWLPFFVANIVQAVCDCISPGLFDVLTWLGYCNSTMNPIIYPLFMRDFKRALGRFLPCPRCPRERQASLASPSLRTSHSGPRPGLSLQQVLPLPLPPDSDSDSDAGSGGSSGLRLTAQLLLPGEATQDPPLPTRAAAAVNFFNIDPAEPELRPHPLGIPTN
Data set [8] deals with T3, 5-hydroxytryptamine receptor 1A (Homo sapiens) (UniProt P08908).
T3 sequence (whole entry): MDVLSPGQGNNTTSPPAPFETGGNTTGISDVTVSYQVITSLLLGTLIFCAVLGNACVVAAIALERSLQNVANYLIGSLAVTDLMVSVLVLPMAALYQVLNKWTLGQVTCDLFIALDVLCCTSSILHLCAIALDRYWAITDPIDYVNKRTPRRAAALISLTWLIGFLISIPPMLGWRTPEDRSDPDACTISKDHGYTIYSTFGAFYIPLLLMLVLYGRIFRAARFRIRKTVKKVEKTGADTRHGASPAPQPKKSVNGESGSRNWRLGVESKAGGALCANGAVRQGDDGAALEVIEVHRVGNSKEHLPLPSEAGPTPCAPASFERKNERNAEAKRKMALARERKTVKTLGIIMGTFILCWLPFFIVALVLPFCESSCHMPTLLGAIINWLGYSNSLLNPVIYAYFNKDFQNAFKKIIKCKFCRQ
As to the kind of experiment: Agonist activity at human 5-HT1A receptor expressed in CHO-K1 cells co-expressing Galpha16 assessed as increase in calcium mobilization measured for 30 secs by aequorin-derived luminescence assay relative to serotonin. The class given is functional, cell-based.

Data set [9] addresses T4, 5-hydroxytryptamine receptor 1A (Homo sapiens, UniProt P08908).
T4 sequence (P08908 whole entry): T3 sequence (whole entry)
Kind of data set: (§2) Antagonist activity at human 5-HT1A receptor expressed in CHO-K1 cells co-expressing Galpha16 assessed as decrease in serotonin calcium mobilization preincubated for 25 mins followed by serotonin challenge measured for 30 secs by aequorin-derived luminescence assay. The class given is functional, cell-based. (Calcium assays in cells follow changes in intracellular calcium, usually with a dye or a luminescent sensor.)

Data set [10] deals with T3, 5-hydroxytryptamine receptor 1A (Homo sapiens). The data set is described as §2. The format is functional, cell-based.
Data set [11] shares this target. As to the kind of experiment: Antagonist activity at human 5-HT1A receptor expressed in CHO-K1 cells co-expressing Galpha16 assessed as decrease in serotonin-induced calcium mobilization preincubated for 25 mins followed by serotonin challenge measured for 30 secs by aequorin-derived luminescence assay relative to control. The class given is functional, cell-based.

Data set [12] has as its system Mus musculus. As to the kind of experiment: Toxicity in Albino Swiss CD-1 mouse assessed as death at 100 mg/kg, ip. The class given is organism-based. As to conditions: in vivo. In short, it runs like this: as §1
Data set [13] in a line: Neurotoxicity in ip dosed Albino Swiss CD-1 mouse assessed as minimum dose required to induce motor impairment treated 30 mins prior to test by rotarod test. To be noted: in vivo. The format is toxicity, organism-based. For orientation: Falling from the rotarod earlier than controls is read as motor impairment.
Data set [14] concerns Mus musculus. As to the kind of experiment: Anticonvulsant activity in Albino Swiss CD-1 mouse assessed as protection against 50 Hz current-induced seizure at 30 mg/kg, ip. The class given is functional, organism-based.
The subject of data set [15] is Mus musculus. As to the kind of experiment: Anticonvulsant activity in ip dosed Albino Swiss CD-1 mouse assessed as dose required to protect against 50 Hz current-induced seizure. The class given is functional. To be noted: Swiss CD-1, ip.
Data set [16] deals with Mus musculus. As to the kind of experiment: Antidepressant-like activity in Albino Swiss CD-1 mouse assessed as immobility time at 5 mg/kg, ip administered 30 mins prior to test measured for last 4 mins of 6 mins observation by forced swim test (reference value: 153.9 to 201.9 secs). The class given is functional.
Data set [17] deals with Mus musculus. As to the kind of experiment: Antidepressant-like activity in Albino Swiss CD-1 mouse assessed as immobility time at 10 mg/kg, ip administered 30 mins prior to test measured for last 4 mins of 6 mins observation by forced swim test (reference value: 153.9 to 201.9 secs). The format is functional.
Data set [18] deals with Mus musculus. Kind of data set: Neurotoxicity in Albino Swiss CD-1 mouse assessed as motor impairment at 30 mg/kg, ip treated 30 mins prior to test by rotarod test. To be noted: in vivo, 0.5 h. The class given is toxicity, organism-based.
Data set [19] deals with 5-hydroxytryptamine receptor 7 (Homo sapiens, UniProt P34969). Kind of data set: biochemical. The format is cell-based, CHO.
Sequence of 5-hydroxytryptamine receptor 7 (P34969 whole entry): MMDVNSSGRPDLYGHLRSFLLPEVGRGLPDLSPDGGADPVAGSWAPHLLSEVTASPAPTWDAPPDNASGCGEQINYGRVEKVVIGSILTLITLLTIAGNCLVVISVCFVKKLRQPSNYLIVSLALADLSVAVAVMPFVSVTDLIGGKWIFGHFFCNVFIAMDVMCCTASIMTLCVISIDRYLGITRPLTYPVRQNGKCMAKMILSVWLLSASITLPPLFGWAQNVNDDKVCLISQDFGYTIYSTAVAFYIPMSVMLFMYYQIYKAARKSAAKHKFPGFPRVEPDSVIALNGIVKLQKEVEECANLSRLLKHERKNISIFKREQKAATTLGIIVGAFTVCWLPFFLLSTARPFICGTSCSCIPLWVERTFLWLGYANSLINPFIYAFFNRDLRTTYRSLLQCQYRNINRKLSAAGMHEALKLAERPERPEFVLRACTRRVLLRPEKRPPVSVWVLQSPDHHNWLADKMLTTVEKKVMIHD
The target of data set [20] is T5, 5-hydroxytryptamine receptor 2A (Homo sapiens, UniProt P28223). As to the kind of experiment: biochemical. The class given is cell-based, HEK293.
T5 sequence (P28223 whole entry): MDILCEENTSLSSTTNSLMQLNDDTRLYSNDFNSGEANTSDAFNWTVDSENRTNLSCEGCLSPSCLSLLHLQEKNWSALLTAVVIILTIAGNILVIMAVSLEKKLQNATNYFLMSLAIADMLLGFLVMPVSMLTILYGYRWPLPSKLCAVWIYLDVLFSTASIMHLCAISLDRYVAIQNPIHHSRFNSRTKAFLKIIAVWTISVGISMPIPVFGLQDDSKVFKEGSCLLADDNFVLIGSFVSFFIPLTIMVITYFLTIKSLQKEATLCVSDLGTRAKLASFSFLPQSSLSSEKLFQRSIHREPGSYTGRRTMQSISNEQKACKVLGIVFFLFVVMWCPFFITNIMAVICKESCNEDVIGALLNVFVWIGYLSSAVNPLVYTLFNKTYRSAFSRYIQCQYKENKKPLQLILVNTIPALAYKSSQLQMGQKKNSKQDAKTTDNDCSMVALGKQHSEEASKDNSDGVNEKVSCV
Data set [21] has as its target T4, 5-hydroxytryptamine receptor 1A. Kind of data set: Displacement of [3H]8-OH-DPAT from recombinant human 5-HT1A receptor expressed in HEK293 cell membranes after 60 mins by liquid scintillation counting method.
Data set [22] relates to Mus musculus. Kind of data set: Anticonvulsant activity in Albino Swiss CD-1 mouse assessed as protection against 50 Hz current-induced seizure at 100 mg/kg, ip. The format is functional, organism-based.
For data set [23], the target named is T3, 5-hydroxytryptamine receptor 1A (Homo sapiens). Kind of data set: Displacement of [3H]8-OH-DPAT from recombinant human 5-HT1A receptor expressed in HEK293 cell membranes at 10^-5 M after 60 mins by liquid scintillation counting method.
In data set [24] the test system is Mus musculus. Kind of data set: Anxiolytic-like activity in Albino Swiss CD-1 mouse assessed as increase in number of punished crossings at 5 to 10 mg/kg, ip administered for 30 mins prior to test measured for 1 min by four-plate test. The class given is functional, organism-based. Summed up:
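Four-plate test in mice, i.p., 30 min before test; vehicle 0.9% NaCl; doses 1.25–10 mg/kg; number of punished crossings counted; mean ± SEM, n = 8–10 mice per group; ANOVA F statistics.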

In data set [25] the test system is Mus musculus. As to the kind of experiment: Anticonvulsant activity in Albino Swiss CD-1 mouse assessed as protection against 50 Hz current-induced seizure at 45 mg/kg, ip. The format is functional, organism-based.
Data set [26] concerns the target T5, 5-hydroxytryptamine receptor 2A. Kind of data set: Antagonist activity at human 5-HT2A receptor expressed in CHO-K1 cells co-expressing Galpha16 assessed as decrease in serotonin calcium mobilization preincubated for 30 mins followed by serotonin challenge measured for 30 secs by aequorin-derived luminescence assay. The class given is functional, cell-based.

For data set [27], the system named is Mus musculus. Kind of data set: Toxicity in Albino Swiss CD-1 mouse assessed as death at 30 to 100 mg/kg, ip. The format is organism-based. As to conditions: in vivo. In short, it runs like this: as §1
Data set [28] concerns Mus musculus. As to the kind of experiment: Neurotoxicity in Albino Swiss CD-1 mouse assessed as motor impairment at 100 mg/kg, ip treated 30 mins prior to test by rotarod test. The class given is toxicity, organism-based. As to conditions: in vivo, 0.5 h.
Data set [29] deals with T1, D(2) dopamine receptor. Kind of data set: Displacement of [3H]methylspiperonee from recombinant human D2 receptor expressed in HEK293 cells cell membranes after 60 mins by liquid scintillation counting method.

Molecules are shown by their SMILES. Active and inactive are the calls of the source. The calls are words filed in the database; no cut-off is given here.

One may read the Ki as the dissociation constant of the complex between target and ligand, obtained from inhibition or displacement. What is called Emax is the size of the effect at its maximum, as opposed to the concentration needed. For orientation: IC50 means the concentration at which inhibition is half-maximal. As a reminder, the Kb is the equilibrium dissociation constant of an antagonist, usually derived from a functional assay. As a reminder, the TD50 is the dose at which the toxic effect under study appears in half of the subjects. As usually defined, the ED50 is the midpoint of the dose-response relation. For `Cc1cc(C)c(OCCOCCN2CCN(CCc3ccccc3)CC2)c(C)c1.Cl.Cl`, the Time is listed as 178.4 s with Mus musculus [1], 170.5 s with Mus musculus [16] and 173.8 s with Mus musculus [17]. In addition, the inhibition result on D(2) dopamine receptor [2] is “inactive”. Moreover, the Activity result in the data set with Mus musculus [3] was “Non-Toxic”; with Mus musculus [4], “Non-Toxic”; in the data set on Mus musculus [12], “Toxic”; in the data set on Mus musculus [18] it was “Non-Toxic”. Besides, in data set [5], the selectivity ratio was determined as 2.96. Further, the Ki came to 0.772 µM in data set [6]; 2.15 µM in data set [7]; 1.05 µM in [19]; 2.81 µM in data set [20]; 0.552 µM in data set [21]. The maximal effect (Emax) in data set [8] came out at 10%; in data set [11] it was 45%. The half-inhibitory concentration (IC50) in data set [9] came out at 1.18 µM. Moreover, in [10], the Kb was determined as 0.291 µM. Also, the TD50 at 0.5 h in data set [13] stood at 53.3 mg/kg. Also, the result with Mus musculus [14] was Active. Further, the median effective dose (ED50) in the data set on Mus musculus [15] came out at 18 mg/kg.
Take `Cc1cccc(OCCOCCN2CCN(CCc3ccccc3)CC2)c1C.Cl.Cl`: the Time in the data set with Mus musculus [1] was 162.1 s; with Mus musculus [16] it was 157.6 s; in the data set on Mus musculus [17] it was 161.1 s. Further, the outcome with Mus musculus [22] and in the data set on Mus musculus [25] was Active. Besides, in data set [23], the inhibition result is “inactive”. The Activity entry in the data set on Mus musculus [4] was “Non-Toxic”; in the data set on Mus musculus [27] it was “Non-Toxic”; with Mus musculus [28], “Toxic”. In the data set on Mus musculus [24], the outcome was inactive. For the same compound, the selectivity ratio in [5] was found to be 1.6. The Ki amounted to 0.036 µM in data set [6]; 0.2 µM in data set [7]; 1.21 µM at D(2) dopamine receptor [29]; 0.388 µM in data set [19]; 0.22 µM in data set [20]. The TD50 at 0.5 h in data set [13] stood at 35.5 mg/kg. The IC50 in data set [26] was 6.97 µM. For the same compound, the median effective dose (ED50) in the data set on Mus musculus [15] came out at 22.2 mg/kg.
